Screening results: PubChem, several laboratories
Only some compounds are listed: those with a hit (about 9.4% of all), similar ones and a draw of the others.
Beta cell apopt: blocks beta cell apoptosis; INS-1E cytokine-induced death, ATP luminescence, 48 h; percent of positive-control rescue, neutral wells zero; protection from apoptosis, % (test concentration not listed); 0.8% of 300,000 active; AID 435005;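 active means Every replicate reaches about 75%, or at least half do and their mean reaches it too, limit read from the data; inconclusive means At least half of replicates reach the limit but their mean does not; inactive means Under half of replicates reach the limit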;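 further: 0% = cytokine-treated negative control wells and 100% = positive control rescue; higher means more ATP so stronger rescue from cytokine killing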
T cruzi repl: blocks replication of Trypanosoma cruzi | T. cruzi beta-gal in NIH3T3, luminescence, 90 h | inhibition, % (test concentration not listed) | 1.4% of 300,000 active | AID 1885;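 active means mean inhibition across valid replicates above about 55%, limit read from the data; inconclusive means mean below that limit but half or more replicates reach it; inactive means mean below it, under half of replicates reach it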;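 further: signal also drops with host cell toxicity which is not excluded here; 0% = plate median of DMSO wells and 100% = zero luminescence signal; higher percent means less beta-gal luminescence so fewer parasites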
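Test system: β-gal T. cruzi (Tulahuen C4) inside NIH/3T3 cells / Quantity: 5,000 cells/well / Measured by: luminescence from GalScreen with 0.05% NP40, read after 60 min / Medium: DMEM plus 2% FBS / Measure: parasite load inhibition, % / Reagent: Tulahuen C4 trypomastigotes, 5000/well / Schedule: co-culture of at least 90 h after 3 h attachment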
CSC inhib: cancer stem cell inhibition | inhibition, % at 7.5 µM | 1.1% of 300,000 active | cancer stem cell-like cells viability, luminescence; in the data active means inhibition above about 75%; inconclusive means no clear call, values can overlap the other calls; tested in HMLE shEcad cells
Lmaj promast: Leishmania major promastigote growth inhibition; Leishmania major promastigotes, resazurin fluorescence viability; inhibition, % at 10 µM; 9% of 200,000 active; AID 1063; in the data active means inhibition above about 50%;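 further: promastigotes grown with compound for 44 hours at 28 °C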
Mdm2-MdmX inh: inhibitors of human Mdm2/MdmX interaction | O15151+Q00987 | SaOS-2 split-luciferase Mdm2/MdmX complementation, luminescence | inhibition, % at 8 µM | 3% of 330,000 active | AID 485346;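 active means inhibition of at least 50% at 8 µM in the primary screen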
Target sequence (O15151 whole entry, looked up): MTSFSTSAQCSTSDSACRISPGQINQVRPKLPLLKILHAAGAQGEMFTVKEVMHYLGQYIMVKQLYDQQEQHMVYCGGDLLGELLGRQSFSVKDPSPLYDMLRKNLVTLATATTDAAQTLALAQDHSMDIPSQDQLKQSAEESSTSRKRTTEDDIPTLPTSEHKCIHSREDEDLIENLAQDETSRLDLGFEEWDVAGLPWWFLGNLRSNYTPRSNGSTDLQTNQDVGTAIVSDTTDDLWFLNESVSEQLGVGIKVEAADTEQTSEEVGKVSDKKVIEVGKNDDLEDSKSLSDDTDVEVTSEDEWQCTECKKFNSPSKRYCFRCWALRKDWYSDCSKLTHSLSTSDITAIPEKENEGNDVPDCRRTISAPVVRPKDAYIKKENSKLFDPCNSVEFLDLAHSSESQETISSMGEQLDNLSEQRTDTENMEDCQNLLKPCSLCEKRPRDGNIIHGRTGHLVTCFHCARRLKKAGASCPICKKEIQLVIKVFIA
Target sequence (Q00987 whole entry, looked up): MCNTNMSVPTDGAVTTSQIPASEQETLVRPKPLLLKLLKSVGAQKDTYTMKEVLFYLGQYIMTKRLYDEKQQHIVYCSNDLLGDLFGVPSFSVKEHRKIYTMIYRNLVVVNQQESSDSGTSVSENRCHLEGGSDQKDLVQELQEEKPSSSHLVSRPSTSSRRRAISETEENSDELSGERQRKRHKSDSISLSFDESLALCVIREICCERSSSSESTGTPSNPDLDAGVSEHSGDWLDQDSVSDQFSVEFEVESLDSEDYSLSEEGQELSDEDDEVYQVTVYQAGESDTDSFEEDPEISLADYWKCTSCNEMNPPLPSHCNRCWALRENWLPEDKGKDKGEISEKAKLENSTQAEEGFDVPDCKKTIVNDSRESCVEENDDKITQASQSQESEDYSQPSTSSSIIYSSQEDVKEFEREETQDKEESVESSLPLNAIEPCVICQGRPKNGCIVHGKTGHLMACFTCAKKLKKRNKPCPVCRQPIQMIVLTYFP
SKKanGAS inh: blocks kanamycin growth of S. pyogenes SKKanGAS strain. BacTiter-Glo, 6 h. inhibition, % at 7.5 µM. 1.3% of 300,000 active. AID 1662;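 active means mean replicate score, as percent of positive control median, at least 50; inconclusive means mean below 50 but one replicate at or above 50; inactive means mean and every replicate below 50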;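 further: strain carries kanamycin resistance gene driven by streptokinase promoter and grows in 40 µg/ml kanamycin; loss of luminescence reflects streptokinase promoter inhibition or plain growth inhibition; 0% = median of DMSO wells and 100% = positive control at its reference dose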
* = called active by the depositor; ? = inconclusive; nt = no result shown.

SMILES | Beta cell apopt | T cruzi repl | CSC inhib | Lmaj promast | Mdm2-MdmX inh | SKKanGAS inh
CCCNC(=O)c1nc(C)n(-c2ccc([N+](=O)[O-])cc2)n1 | -11.4 | 2.0 | -5.5 | 3.5 | 15.4 | -3.3
COCCCn1c(=NC(=O)c2ccncc2)c(C#N)cc2c(=O)n3cccc(C)c3nc21 | nt | 1.2 | -3.4 | 19.7 | 3.2 | 2.1
Cn1c(SCc2ccc([N+](=O)[O-])cc2)nnc1-c1ccncc1 | 4.3 | -14.3 | -4.8 | nt | 19.4 | -2.6
CCCCC(=O)Nc1nc(C)c(-c2csc(Nc3ccccc3OC)n2)s1 | 4.2 | -3.6 | 27.9 | 94.5* | 26.1 | 14.9
Cc1ccc(-n2cc(CNCCn3nc(C)cc3C)c(-c3ccc(F)cc3)n2)cc1 | 5.0 | 38.0 | 9.8 | 62.9* | -12.5 | 3.0
O=C(CCl)N1N=C(c2ccco2)CC1c1cccs1 (stereo unspecified) | 9.3 | -9.5 | 55.8 | 90.0* | nt | -8.3
Cc1ccc(NC(=O)/C=C/c2cccc(C(F)(F)F)c2)cc1 | 0.6 | 21.9 | 7.1 | -2.3 | 24.1 | 4.6
COc1ccc(S(=O)(=O)N2CCC(C(=O)N[C@@H](C)C(=O)NC3CCCC3)CC2)cc1 | -2.6 | -6.1 | -9.9 | nt | 21.1 | -7.2
COc1ccc(NC2c3ccccc3C(=O)N2Cc2ccccc2Cl)cc1OC (stereo unspecified) | 0.6 | 3.8 | nt | nt | 12.9 | -1.6
Cc1cccc2cc(CN(Cc3ccc(F)cc3)Cc3nnnn3C3CCCC3)c(=O)[nH]c12 | 2.4 | 55.6* | 29.6 | 20.4 | 42.1 | 8.4
CC(C)(C)c1ccccc1OCC(=O)NCCC(=O)O | -5.7 | -15.2 | 0.9 | 99.0* | 23.2 | -7.7
CCC(C)COC(=O)C(C#N)c1nc2ccccc2nc1N1CCCCC1 (stereo unspecified) | 10.4 | 41.3 | 8.9 | 33.2 | -2.1 | 52.8*
O=C(CSc1nc2ccccc2c(=O)n1CCCN1CCOCC1)Nc1cccc(S(=O)(=O)N2CCCCCC2)c1 | 5.1 | 29.8 | -6.8 | 73.8* | 11.1 | 4.7
CC(=O)c1ccc([N+](=O)[O-])c(CS(=O)(=O)c2ccc(Cl)cc2)c1 | -2.7 | -0.9 | 2.4 | nt | -25.1 | 9.6
O=S(=O)(/C=C/c1ccccc1)N1CCN(c2nc(-c3ccccc3)nc3ccccc23)CC1 | 11.4 | 9.5 | 6.0 | 64.9* | -5.5 | 6.2
Clc1cccc(-c2nc3nc4ccccc4nc3n2Cc2ccccc2)c1 | 8.1 | 33.5 | 17.1 | 52.1* | 17.9 | 17.4
COc1cc(C(=O)OCCCOC(=O)c2cc(OC)c(OC)c(OC)c2)cc(OC)c1OC | 6.0 | 6.4 | 6.2 | nt | 20.7 | 2.0
Cc1cccc(NC(=O)CN2C(=O)S/C(=C\C(=O)Nc3ccc(Cl)cc3)C2=O)c1 | 3.2 | -16.5 | 2.1 | 53.5* | 9.3 | -8.1
O=C(N=Nc1c(O)[nH]c2ccc(Br)cc12)c1cc(-c2cccc3ccccc23)n[nH]1 | 3.1 | 42.2 | 55.8 | 66.2* | 9.3 | 32.2
CCc1c(C)nc2cc(-c3cc(OC)cc(OC)c3)nn2c1N1CCCC1 | 9.7 | 26.1 | 83.3* | 26.4 | 29.4 | 18.3
Cc1ccc(C)c(NC(=S)N2CCC(NC(=O)C3CCCCC3)CC2)c1 | -6.4 | -11.5 | -7.2 | nt | -9.1 | -6.0
Cc1ccc(COc2ccc(/C=N/NC(=O)c3nnn(-c4nonc4N)c3COc3ccc(F)cc3)cc2)cc1 | 0.9 | 7.5 | 12.4 | nt | 41.2 | -0.8
CC(C)(C)OC(=O)NCCCC1=CC2=CC(=O)C(C)(O)C(=O)C2=CO1 (stereo unspecified) | -3.8 | -7.4 | -9.9 | nt | -13.8 | 3.3
CCOc1ccc(N(CC(=O)N2CCN(Cc3ccccc3)CC2)S(C)(=O)=O)cc1 | -1.7 | 2.7 | -4.5 | nt | -1.9 | -0.4
COc1cccc(NC(=O)N(Cc2ccco2)C(C)c2cccs2)c1 (stereo unspecified) | 7.4 | -13.3 | 2.7 | 60.6* | 5.9 | 3.9
SMILES | Beta cell apopt | T cruzi repl | CSC inhib | Lmaj promast | Mdm2-MdmX inh | SKKanGAS inh
COc1ccc(-c2csc3ncnc(N4CCN(S(=O)(=O)c5ccc(C)c(C)c5)CC4)c23)cc1 | 12.2 | 55.2* | -3.9 | nt | 44.2 | 38.8
O=C(CN1CCc2ccccc2C1)Nc1ccccc1F | -28.7 | -10.5 | 4.3 | nt | 4.0 | 5.9
CCOc1ccc(NC(=O)C2CC=CCC2C(=O)O)cc1 (stereo unspecified) | -2.4 | -13.6 | 4.1 | -3.1 | -44.9 | -7.0
C/C(=N\Nc1nc(C)cc(-c2ccccc2)n1)c1ccc(F)cc1 | 78.0* | 6.9 | 16.8 | nt | -11.5 | -11.5
Cc1ccccc1C(=O)N1CCN(c2ccc(NC(=O)c3cccnc3)cc2)CC1 | 74.8* | -5.7 | -3.0 | -1.1 | 16.8 | -8.5
CCOC(=O)N1CCN(C(=O)c2ccc3c(c2)sc2nc(-c4ccc(OC)cc4)cn23)CC1 | 11.4 | 15.5 | -10.8 | 98.3* | 4.9 | 44.9
Cc1ccc(C)c(N2CCN(C(=O)Cc3ccc(-n4c(=O)[nH]c5ccsc5c4=O)cc3)CC2)c1 | 10.6 | 14.9 | 25.5 | 51.5* | -27.1 | 16.7
O=C(CCn1c(=O)oc2ccccc21)N(Cc1ccccc1)c1ccccc1 | -5.2 | 7.7 | -7.1 | 19.6 | -4.8 | -2.9
O=C1c2ccccc2-c2onc3c(N4CCN(CCO)CC4)cc(N4CCN(C(=O)c5ccco5)CC4)c1c23 | 13.0 | 31.8 | 16.5 | nt | 41.4 | 16.4
Cc1cc(C)c2[nH]c(=O)c(CN(CC3CCCO3)C(=O)C3CCCO3)cc2c1 (stereo unspecified) | -2.1 | -7.4 | 2.0 | -7.3 | 13.2 | 1.6
O=C1C2C3c4ccccc4C(c4ccccc43)C2C(=O)N1/N=C/c1cccc(O)c1 (stereo unspecified) | -1.0 | -13.1 | 24.1 | 97.0* | 8.2 | 6.0
c1ccc(-c2n[nH]c3c2CCC3)cc1 | -1.0 | 7.1 | -8.7 | 0.5 | 12.8 | 31.0
CCC(C)C(=O)Nc1nc(C)c(-c2csc(Nc3ccccc3OC)n2)s1 (stereo unspecified) | 1.4 | 2.3 | 52.5 | 98.8* | 35.8 | 18.4
CCCc1cc(C(=O)NNC(=S)NC2CCCCC2)cs1 | -11.0 | -7.7 | -3.7 | nt | 4.5 | -1.3
CCC(Oc1ccccc1)C(=O)Nc1ccsc1C(=O)OC (stereo unspecified) | -0.7 | -1.4 | 9.3 | 73.7* | 6.5 | 19.0
O=C(CCN1C(=O)/C(=C/c2cccs2)SC1=S)Nc1ccccn1 | 2.3 | 9.2 | -5.2 | -2.2 | 6.6 | 7.5
Cc1cc(NC(=O)c2cc(C(C)C)on2)nn1Cc1ccc(Cl)cc1 | -6.0 | 0.7 | 0.5 | 70.9* | -5.4 | 4.0
COc1cc(C)ccc1NC(=O)Cc1csc(NC(=O)Nc2ccccc2OC)n1 | -0.6 | 4.8 | -5.5 | nt | 24.3 | 56.1*
O=C(c1ccc([N+](=O)[O-])cc1[N+](=O)[O-])N1CCc2ccccc21 | 2.1 | 58.3* | 24.7 | nt | 11.9 | 5.4
CCOC(=O)C1(CCOc2ccccc2)CCN(Cc2ccc(O)c(Cl)c2)CC1 | 12.3 | -4.1 | -1.1 | nt | -36.0 | -3.9
CCOc1ccc(/C=N/Nc2cc(N3CCOCC3)nc(C)n2)c(O)c1 | -3.5 | -11.6 | 4.3 | nt | 44.9 | 65.5*
Cn1cc(NC(=O)Nc2ccc(C(F)(F)F)cc2)c(C(F)(F)F)n1 | -8.3 | 2.9 | -3.1 | nt | 7.1 | -1.9
O=C(Oc1ccc(F)c(F)c1)c1ccc2c(=O)n3c(nc2c1)CCC3 | 3.0 | -4.8 | -2.7 | nt | 12.0 | 4.3
O=C(Nc1ccc(Cl)cc1)OCc1cn(-c2ccccc2)nn1 | -1.7 | 11.0 | 22.7 | -4.8 | 1.0 | -11.5
CC(OC(=O)Cc1c(F)cccc1Cl)C(=O)NCCC1=CCCCC1 (stereo unspecified) | -7.9 | 0.9 | -1.6 | 52.3* | 0.5 | 5.2
